Assay outcomes as filed in PubChem.
RAD54 branch – inhibitors of human RAD54 branch migration; Q92698; RAD54 Holliday junction branch migration, FAM/BHQ fluorescence; inhibition, % at 10.4 µM; actives 0.14% (n = 360,000);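 active means mean normalized replicate activity at least 40 and at least half of replicates scoring 40 or more; inconclusive means only one of the two criteria met; inactive means mean below 40 and under half of replicates reaching 40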;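 further: 0% = median of neutral control wells and 100% = median of positive control wells; inhibitors cause a drop in the FAM fluorescence signal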
AF4-AF9 inh – inhibitors of human MLL-AF4/AF9 interaction; P42568; AlphaScreen, biotin-AF4 peptide binding to FLAG-AF9; inhibition, % at 10 µM; actives 0.47% (n = 350,000); AID 651704;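 active means every replicate reaching a set inhibition limit, whatever the replicate mean, cut at about 25% in these data; inconclusive means mean inhibition reaches that limit but some replicates miss it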;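 further: 0% = plate neutral control median and 100% = total signal loss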
S100A4 inh HTS – blocks human S100A4 binding to myosin IIA peptide; inhibition, % at 10.7 µM; S100A4/TAMRA-MyoIIA peptide fluorescence polarization; actives 0.14% (n = 360,000);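 active means mean inhibition of at least 70% across replicates, with every replicate also reaching that level; inconclusive means mean inhibition reaches 70% but some replicates fall short; inactive means mean inhibition below 70%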
Target sequence (P26447 whole entry, looked up): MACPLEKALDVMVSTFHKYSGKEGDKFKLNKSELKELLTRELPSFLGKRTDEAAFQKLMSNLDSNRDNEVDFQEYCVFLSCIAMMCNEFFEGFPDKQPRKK
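Material: human S100A4 monomer with TAMRA-labelled myosin IIA peptide; buffer or medium: HEPES pH 7.2 with CaCl2, KCl, NaCl, DTT, Triton; compound dosing: one concentration per compound; schedule: 5 min incubation before reading; benchmarks: neutral control DMSO, positive control TFP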
RAD52 anneal inh – RAD52 (human) annealing inhibition | recombinant RAD52 DNA annealing, FRET fluorescence | inhibition, % at 18.7 µM | P43351 | AID 651710 | actives 0.46% (n = 360,000);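 active means every replicate showing at least 50% inhibition; inconclusive means mean inhibition at least 50% but not in every replicate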
dFosB act – activators of mouse delta FosB homodimer | activation, % at 25 µM | purified delta FosB, TAMRA-CDK5 oligo fluorescence polarization; percent of positive-control signal above neutral wells | AID 493131 | actives 0.99% (n = 340,000) | P13346;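 active means mean activation above about 17%, with every replicate also reaching it, limit read from the data, passing the limit was not always enough; inconclusive means only one of the two conditions met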
Target sequence (P13346 whole entry, looked up): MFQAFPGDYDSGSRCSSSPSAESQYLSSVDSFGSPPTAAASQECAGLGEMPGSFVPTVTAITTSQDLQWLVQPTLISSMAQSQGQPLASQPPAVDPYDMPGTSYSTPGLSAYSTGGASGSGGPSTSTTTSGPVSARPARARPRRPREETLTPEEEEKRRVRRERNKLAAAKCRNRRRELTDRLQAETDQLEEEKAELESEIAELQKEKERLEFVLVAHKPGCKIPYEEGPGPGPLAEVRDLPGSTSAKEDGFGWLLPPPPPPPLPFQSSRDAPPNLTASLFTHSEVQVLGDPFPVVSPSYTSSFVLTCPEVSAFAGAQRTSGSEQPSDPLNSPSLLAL
An asterisk follows results filed as active; i = inactive; ? = inconclusive; . = no result shown. Most compounds without a hit are left out; they make up all but 1.5% or so of the library.

SMILES	RAD54 branch	AF4-AF9 inh	S100A4 inh HTS	RAD52 anneal inh	dFosB act
Cn1cnc(S(=O)(=O)N[C@@H]2C=C[C@@H](CC(=O)NCC3CC3)O[C@H]2CO)c1	-1	-3	108*	8	.
CC(=O)c1cccc(NS(=O)(=O)c2ccc(N/C=C/C(=O)c3ccc(F)cc3)cc2)c1	.	.	.	.	-2
CCCCC(=O)Nc1cc(N(C)C)nc2ccccc12	4	.	.	.	-10
COc1ccc(S(=O)(=O)N2CCC3(CC2)CN(Cc2ccccc2OC)[C@@H](CO)c2[nH]c4cc(OC)ccc4c23)cc1	.	-3	-2	52*	.
Fc1ccc(C2CCNCC2COc2ccc3c(c2)OCO3)cc1 (stereo unspecified)	5	32*	2	21	0
CCc1cc(-c2n[nH]c(C)c2-c2nc3ccccc3n2C)c(O)c(CN2CCN(C)CC2)c1O	4	25*	1	17	-17
CCOC(=O)C/C(=N\Nc1ncnc2ccccc12)c1ccccc1	-4	-3	-6	-14	-6
Clc1ccc2c(NCCNC3CCCCC3)ccnc2c1	43	0	1	22	45*
C[C@H](CO)N1C[C@H](C)[C@H](CN(C)C(=O)Nc2ccc(F)cc2)Oc2ccc(NC(=O)Nc3ccccc3)cc2C1=O	4	4	-1	-34	.
COc1cc(C(=O)NCC(=O)N/N=C/c2cccnc2)cc(OC)c1OC	4	45*	-6	-5	6
CC1Cc2ccccc2N1S(=O)(=O)c1cccc(C(=O)NCCCO)c1 (stereo unspecified)	.	.	.	.	-8
COc1ccc2c3c(n(C)c2c1)[C@@H](CO)N(CC1CC1)CC31CN(Cc2ccc(F)cc2)C1	.	30*	-6	38	.
O=C(CSCCO)Nc1cccc2ccccc12	-7	.	.	.	-6
COc1ccc(/C=C2\SC(=S)N(CCC(=O)Nc3cccc(O)c3)C2=O)cc1	5	-1	-3	-15	25*
C[C@H](CO)N1C[C@H](C)[C@H](CN(C)C(=O)Nc2cccc3ccccc23)OCCCC[C@H](C)Oc2ccc(NC(=O)c3ccncc3)cc2C1=O	-12	0	0	-17	.
CCc1ccc(/C=C2/SC(=S)N(CC(=O)Nc3nc4ccccc4s3)C2=O)cc1	-1	.	.	.	28*
C[C@@H]1CN([C@@H](C)CO)S(=O)(=O)c2ccc(C#Cc3ccccc3)cc2O[C@H]1CN(C)C(=O)CN(C)C	4	10	7	34	.
CCNC(=O)C[C@@H]1CC[C@@H]2[C@H](COc3ccc(NS(C)(=O)=O)cc3C(=O)N2C)O1	9	-3	2	0	.
CC(=O)N1[C@@H](CO)[C@H](c2ccccc2)C12CN(C(=O)c1ccc3c(c1)OCO3)C2	.	-1	-38	-17	.
CC(=O)N(C)C[C@H]1Oc2ncc(-c3ccc(F)cc3)cc2C(=O)N([C@@H](C)CO)C[C@@H]1C	-1	-4	-21	-18	.
CO[C@@H]1CN(C)C(=O)c2ccc(NS(=O)(=O)c3ccc(-c4ccccc4)cc3)cc2OC[C@@H](C)NC[C@@H]1C	.	-3	-39	14	.
O=C1C=C(N2CCOCC2)c2cccc3cccc1c23	1	8	83*	i	.
C/C=C/c1ccc([C@H]2[C@@H](CO)N(C(=O)C3CCC3)[C@@H]2CNC(=O)NC(C)C)cc1	.	-1	-5	-14	.
COc1cccc(-c2ccc([C@H]3[C@@H](CO)N4CCCCN(CC5CCOCC5)C[C@@H]34)cc2)c1	-1	2	-3	56*	.
Cc1cccc(OCC(=O)NCC(=O)N/N=C/c2ccc(O)cc2O)c1	.	-2	-2	6	17*
SMILES	RAD54 branch	AF4-AF9 inh	S100A4 inh HTS	RAD52 anneal inh	dFosB act
C[C@@H]1CCCCO[C@@H](CN(C)C(=O)Nc2ccc3c(c2)OCO3)[C@H](C)CN([C@H](C)CO)C(=O)c2cc(NS(=O)(=O)c3ccccc3)ccc2O1	-4	5	-2	5	.
COC(=O)c1cc(NC(=O)CC2Oc3ccccc3NC2=O)cc(C(=O)OC)c1 (stereo unspecified)	-6	-1	-2	-12	-17
COc1ccc2c3c([nH]c2c1)[C@@H](CO)N(S(C)(=O)=O)CC31CN(CC2CCOCC2)C1	.	-1	5	11	.
CC(C)CC#Cc1ccc([C@@H]2[C@H](CO)N3C(=O)CN(C(=O)c4ccccn4)C[C@@H]23)cc1	.	0	107*	-5	.
CCOc1ccc(NC(=O)c2ccc(N3CC4CC(C3)c3cccc(=O)n3C4)c(NC(=O)c3ccncc3)c2)cc1 (stereo unspecified)	-8	-4	-12	-21	-2
Cc1ccccc1NC(=O)Cn1c(=O)oc2ccccc21	-3	2	-8	-2	0
CC(=O)N(C)C[C@@H]1Oc2ncc(-c3ccc(C(=O)N(C)C)cc3)cc2C(=O)N([C@@H](C)CO)C[C@H]1C	4	-3	1	-4	.
CCOc1cc(N2CCOCC2)c(OCC)cc1NC(=O)CN1CCC(Cc2ccccc2)CC1	.	29*	6	-10	-9
CO[C@H]1CN(C)C(=O)c2ccc(NC(=O)C3CC3)cc2OC[C@@H](C)N(Cc2cccc(F)c2)C[C@@H]1C	-2	.	.	.	.
COc1ccc(/C=C/C(=O)OCC(=O)c2ccc(S(=O)(=O)N3CCCCC3)cc2)cc1OC	-1	11	-3	-10	84*
Cc1ccc(-n2nc3c(N4CCC(C(=O)NCc5ccccc5C)CC4)nnc(C)c3c2C)cc1	-8	.	.	.	28*
Cc1cccc(N2CCN(C(=O)CCC(=O)N3Cc4ccccc4Oc4ncccc43)CC2)c1C	2	47*	-19	-20	-3
COc1ccc(NC(=O)N2C[C@@H]3N[C@H](C2)[C@@H]3c2ccc(-c3ccc(OC)cc3)cc2)cc1	.	3	6	68*	.
COc1ccc(CN(C)C[C@@H]2OCCCC[C@H](C)Oc3ccc(NC(=O)Nc4ccc5c(c4)OCO5)cc3C(=O)N([C@H](C)CO)C[C@H]2C)cc1	5	25*	-3	47	.
N#Cc1ccc(-c2ccc([C@@H]3[C@@H]4CN(S(=O)(=O)c5ccc(-c6ccccc6)cc5)C[C@H]3N4)cc2)cc1	.	-2	-1	79*	.
COc1ccc(CN(C)C[C@H]2Oc3ccc(NC(=O)C4CC4)cc3C(=O)N([C@H](C)CO)C[C@H]2C)cc1	4	-3	6	-11	.
O=C(Nc1ccc2c(c1)OCCO2)c1ccccn1	6	-1	-1	-3	-12
